{"source": "ChEMBL document CHEMBL4041497", "about": "“Isolation of Phorbol Esters from Euphorbia grandicornis and Evaluation of Protein Kinase C- and Human Platelet-Activating Effects of Euphorbiaceae Diterpenes” (J Nat Prod, 2016)", "key": {"[1]": {"molecular_target": "T1, Protein kinase C (PKC) (Homo sapiens) (UniProt O94806+P41743+P17252+P05129+Q05655+P05771+Q05513+Q02156+P24723+Q15139+Q04759)", "experiment": "Activation of PKC in human platelet assessed as induction of platelet aggregation at 10 uM measured within 15 mins by tribidimetric method", "outline": "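Washed human platelets in Tyrode's solution (2 mM Ca2+, 11.1 mM glucose, 3.5 mg/mL BSA) at 3 × 10^8 platelets/mL, prewarmed 3 min at 37 °C, then given compound or DMSO vehicle with fast shaking (20 Hz) at 37 °C. Aggregation read turbidimetrically as maximal rise in light transmission at 450 nm within 15 min. Means ± SEM, n = 3.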"}, "[2]": {"molecular_target": "T1, Protein kinase C (PKC) (Homo sapiens)", "experiment": "Activation of PKC in human platelet assessed as reduction in phosphorylation of AKT at ser-308 at 0.1 uM in presence of PKCalpha/beta inhibitor Go6976 measured after 10 mins by Western blot analysis", "outline": "(§1)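 Human platelets were pretreated 1 min with Go6976 1 μM or DMSO vehicle, then stimulated with compound. Lysates were made in 2× SDS sample buffer and boiled, then run on SDS-PAGE and nitrocellulose blots. Probes were phospho-specific antibodies (PKC substrates, Akt Ser308, MARCKS, VASP, p38) with chemiluminescent detection. GAPDH was the loading control.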"}, "[3]": {"molecular_target": "T1, Protein kinase C (PKC) (Homo sapiens)", "experiment": "Activation of PKC in human platelet assessed as phosphorylation of p38 at 0.1 uM measured after 10 mins by Western blot analysis", "outline": "(§2)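 Washed human platelets were prewarmed 3 min at 37 °C and exposed to compound for 10 min. They were lysed directly in 2× SDS sample buffer and boiled 5 min, then run on SDS-PAGE. Immunoblots used phospho-specific antibodies (phospho-Ser PKC substrate, p-Akt Ser308, p-ERK, p-p38, p-VASP, p-PKD, p-MARCKS) with HRP anti-rabbit and chemiluminescence. GAPDH served as loading control.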"}, "[4]": {"molecular_target": "Protein kinase C alpha type (Homo sapiens) (UniProt P17252)", "experiment": "Induction of PKC-alpha translocation from cytosol to plasma membrane in human platelet at 0.1 uM measured after 1 min by Western blot analysis", "outline": "(§3)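 Platelets were treated with compound for 1 min, then lysed with 0.1% digitonin (4 °C, 3 min) and spun at 14 000 rpm for 10 min; the supernatant was the cytosol. The pellet was extracted with 1% Triton X-100 and respun; that supernatant was the membrane fraction. Both fractions were immunoblotted for PKC-α, -β, -δ and -θ.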"}, "[5]": {"molecular_target": "T1, Protein kinase C (PKC) (Homo sapiens)", "experiment": "Activation of PKC in human platelet assessed as phosphorylation of PKC substrates at 0.1 uM measured after 10 mins by Western blot analysis", "outline": "as §2"}, "[6]": {"molecular_target": "Protein kinase C delta type (Homo sapiens) (UniProt Q05655)", "sequence (Q05655 whole entry, looked up)": "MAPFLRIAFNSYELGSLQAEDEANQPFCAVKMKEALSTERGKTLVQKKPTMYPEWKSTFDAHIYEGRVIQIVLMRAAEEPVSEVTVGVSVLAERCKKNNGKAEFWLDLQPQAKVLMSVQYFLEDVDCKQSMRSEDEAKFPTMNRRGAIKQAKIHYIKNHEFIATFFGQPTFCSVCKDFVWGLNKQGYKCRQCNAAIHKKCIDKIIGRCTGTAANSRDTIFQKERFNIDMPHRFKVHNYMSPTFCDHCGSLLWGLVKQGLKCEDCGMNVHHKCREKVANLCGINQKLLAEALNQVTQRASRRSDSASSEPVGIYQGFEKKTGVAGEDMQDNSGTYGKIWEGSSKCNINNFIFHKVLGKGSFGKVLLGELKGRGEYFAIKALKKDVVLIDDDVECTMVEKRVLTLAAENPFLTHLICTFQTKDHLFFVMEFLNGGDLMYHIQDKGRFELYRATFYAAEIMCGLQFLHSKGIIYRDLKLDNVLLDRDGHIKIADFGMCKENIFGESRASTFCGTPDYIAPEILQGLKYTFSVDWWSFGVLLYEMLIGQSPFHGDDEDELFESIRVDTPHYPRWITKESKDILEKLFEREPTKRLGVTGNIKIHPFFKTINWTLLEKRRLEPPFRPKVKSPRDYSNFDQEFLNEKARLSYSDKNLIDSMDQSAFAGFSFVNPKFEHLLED", "experiment": "Induction of PKC-delta translocation from cytosol to plasma membrane in human platelet at 0.1 uM measured after 1 min by Western blot analysis", "outline": "as §3"}, "[7]": {"molecular_target": "T1, Protein kinase C (PKC) (Homo sapiens)", "experiment": "Activation of PKC in human platelet assessed as phosphorylation of PKD at 0.1 uM measured after 10 mins by Western blot analysis", "outline": "as §2"}, "[8]": {"molecular_target": "T1, Protein kinase C (PKC) (Homo sapiens)", "experiment": "Activation of PKC in human platelet assessed as phosphorylation of MARCK at 0.1 uM measured after 10 mins by Western blot analysis", "outline": "as §2"}, "[9]": {"molecular_target": "T1, Protein kinase C (PKC) (Homo sapiens)", "experiment": "Activation of PKC in human platelet assessed as phosphorylation of VASP at 0.1 uM measured after 10 mins by Western blot analysis", "outline": "as §2"}, "[10]": {"molecular_target": "Protein kinase C theta type (Homo sapiens) (UniProt Q04759)", "sequence (Q04759 whole entry, looked up)": "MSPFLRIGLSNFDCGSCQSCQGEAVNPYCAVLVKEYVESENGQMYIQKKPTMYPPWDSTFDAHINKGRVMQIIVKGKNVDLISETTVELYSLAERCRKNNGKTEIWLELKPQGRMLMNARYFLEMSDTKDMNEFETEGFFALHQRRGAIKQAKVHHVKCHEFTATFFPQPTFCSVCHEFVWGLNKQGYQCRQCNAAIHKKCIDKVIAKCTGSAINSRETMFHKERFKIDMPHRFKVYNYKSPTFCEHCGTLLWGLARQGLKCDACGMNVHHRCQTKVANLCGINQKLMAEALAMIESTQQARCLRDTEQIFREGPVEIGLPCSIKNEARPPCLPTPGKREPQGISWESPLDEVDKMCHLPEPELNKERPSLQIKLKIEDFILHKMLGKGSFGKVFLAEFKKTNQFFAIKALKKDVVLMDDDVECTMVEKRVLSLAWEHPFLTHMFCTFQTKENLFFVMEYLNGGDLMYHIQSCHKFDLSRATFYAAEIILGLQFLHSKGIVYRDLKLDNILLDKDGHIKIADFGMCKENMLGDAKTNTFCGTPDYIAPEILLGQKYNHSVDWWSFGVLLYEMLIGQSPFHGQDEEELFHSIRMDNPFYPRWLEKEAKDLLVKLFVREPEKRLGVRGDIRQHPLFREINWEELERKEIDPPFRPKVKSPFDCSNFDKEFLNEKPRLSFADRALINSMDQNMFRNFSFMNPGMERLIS", "experiment": "Induction of PKC-theta translocation from cytosol to plasma membrane in human platelet at 0.1 uM measured after 1 min by Western blot analysis", "outline": "as §3"}, "[11]": {"molecular_target": "T1, Protein kinase C (PKC) (Homo sapiens)", "experiment": "Activation of PKC in human platelet assessed as increase in platelet secretion by measuring ATP release at 0.1 uM in presence of PKCalpha/beta inhibitor Go6976 measured after 5 mins by luciferin-luciferase assay", "outline": "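Washed human platelets at 3 × 10^8/mL in Tyrode's with Ca2+ 2 mM, glucose 11.1 mM and BSA 3.5 mg/mL. Pretreated 1 min with Go6976 1 μM or DMSO vehicle, then compound added. After 5 min at 37 °C, centrifuged at 4 °C; supernatant ATP quantified by luciferin–luciferase assay. Means ± SEM, n = 3.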"}, "[12]": {"molecular_target": "T1, Protein kinase C (PKC) (Homo sapiens)", "experiment": "Activation of PKC in human platelet assessed as reduction in phosphorylation of VASP at 0.1 uM in presence of PKCalpha/beta inhibitor Go6976 measured after 10 mins by Western blot analysis", "outline": "as §1"}, "[13]": {"molecular_target": "T1, Protein kinase C (PKC) (Homo sapiens)", "experiment": "Activation of PKC in human platelet assessed as reduction in phosphorylation of PKC substrates at 0.1 uM in presence of PKCalpha/beta inhibitor Go6976 measured after 10 mins by Western blot analysis", "outline": "as §1"}, "[14]": {"molecular_target": "T1, Protein kinase C (PKC) (Homo sapiens)", "experiment": "Activation of PKC in human platelet assessed as reduction in phosphorylation of p38 at 0.1 in presence of PKCalpha/beta inhibitor Go6976 measured after 10 mins by Western blot analysis", "outline": "as §1"}, "[15]": {"molecular_target": "T1, Protein kinase C (PKC) (Homo sapiens)", "experiment": "Activation of PKC in human platelet assessed as phosphorylation of ERK at 0.1 uM measured after 10 mins by Western blot analysis", "outline": "as §2"}, "[16]": {"molecular_target": "T1, Protein kinase C (PKC) (Homo sapiens)", "experiment": "Activation of PKC in human platelet assessed as reduction in phosphorylation of MARCK at 0.1 uM in presence of PKCalpha/beta inhibitor Go6976 measured after 10 mins by Western blot analysis", "outline": "as §1"}, "[17]": {"molecular_target": "T1, Protein kinase C (PKC) (Homo sapiens)", "experiment": "Activation of PKC in human platelet assessed as increase in platelet secretion by measuring ATP release at 0.1 uM in presence of PKC inhibitor GF109203X measured after 5 mins by luciferin-luciferase assay", "outline": "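Washed human platelets at 3 × 10^8/mL in Tyrode's with Ca2+ 2 mM, glucose 11.1 mM and BSA 3.5 mg/mL. Prewarmed 3 min at 37 °C, then preincubated 3 min with GF109203X 1 μM before compound. After 5 min at 37 °C, spun at 4 °C; supernatant ATP measured by luciferin–luciferase bioluminescence. Means ± SEM, n = 3.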"}, "[18]": {"molecular_target": "T1, Protein kinase C (PKC) (Homo sapiens)", "experiment": "Activation of PKC in human platelet assessed as increase in platelet secretion by measuring ATP release at 0.1 uM measured after 5 mins by luciferin-luciferase assay", "outline": "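Tyrode's-suspended washed human platelets (3 × 10^8/mL; Ca2+ 2 mM, glucose 11.1 mM, BSA 3.5 mg/mL). Prewarmed 3 min at 37 °C, then incubated 5 min at 37 °C with compound or DMSO vehicle. Spun 1 min at 4 °C; released ATP in supernatant read by luciferin–luciferase reaction. Means ± SEM, n = 3.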"}, "[19]": {"molecular_target": "Protein kinase C beta type (Homo sapiens) (UniProt P05771)", "sequence (P05771 2-671 limits assumed)": "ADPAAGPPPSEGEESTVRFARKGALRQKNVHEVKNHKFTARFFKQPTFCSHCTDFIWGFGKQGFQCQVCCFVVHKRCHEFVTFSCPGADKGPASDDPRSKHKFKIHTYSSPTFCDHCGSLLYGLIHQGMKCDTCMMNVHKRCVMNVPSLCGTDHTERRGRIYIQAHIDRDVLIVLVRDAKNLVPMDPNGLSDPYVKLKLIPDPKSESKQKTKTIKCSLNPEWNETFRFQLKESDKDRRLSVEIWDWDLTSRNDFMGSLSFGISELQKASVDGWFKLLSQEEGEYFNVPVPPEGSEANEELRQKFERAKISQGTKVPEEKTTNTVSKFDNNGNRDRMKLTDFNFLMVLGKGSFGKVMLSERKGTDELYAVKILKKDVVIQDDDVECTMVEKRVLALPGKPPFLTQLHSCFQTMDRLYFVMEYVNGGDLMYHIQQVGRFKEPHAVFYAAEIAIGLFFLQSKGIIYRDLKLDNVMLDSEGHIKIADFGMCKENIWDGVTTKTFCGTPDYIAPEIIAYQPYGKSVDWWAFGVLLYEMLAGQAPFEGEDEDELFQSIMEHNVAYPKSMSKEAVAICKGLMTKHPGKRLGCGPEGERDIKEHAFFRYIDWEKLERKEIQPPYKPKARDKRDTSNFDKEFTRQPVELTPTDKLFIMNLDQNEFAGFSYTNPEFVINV", "experiment": "Induction of PKC-beta1 translocation from cytosol to plasma membrane in human platelet at 0.1 uM measured after 1 min by Western blot analysis", "outline": "as §3"}, "[20]": {"molecular_target": "T1, Protein kinase C (PKC) (Homo sapiens)", "experiment": "Activation of PKC in human platelet assessed as phosphorylation of AKT at ser-308 at 0.1 uM measured after 10 mins by Western blot analysis", "outline": "as §2"}, "Protein kinase C (PKC)": {"molecular_target": "Protein kinase C (PKC)", "experiment": "Activation of PKC in human platelet assessed as induction of platelet aggregation measured within 15 mins by tribidimetric method"}}, "note": "Calls of active or inactive are those of the source. No cut-off for these calls is given here.", "data": [{"compound": "C=C1[C@H](OC(C)=O)CC(=O)C(C)(C)/C=C/[C@@H](C)C(=O)[C@@]2(OC(C)=O)C[C@@](C)(OC(=O)c3ccccc3)[C@H](OC(C)=O)[C@@H]2[C@H]1OC(C)=O", "values": [{"measurement": "Activity", "setting": "[1]", "result": "inactive"}]}, {"compound": "CCCCCCCCCCCCCC(=O)O[C@@H]1[C@@H](C)[C@@]2(O)[C@@H](C=C(CO)C[C@]3(O)C(=O)C(C)=C[C@@H]23)[C@@H]2C(C)(C)[C@]12OC(C)=O", "values": [{"measurement": "Activity", "setting": "[2]", "result": "inactive"}, {"measurement": "Activity", "setting": "[3]", "result": "Active"}, {"measurement": "Activity", "setting": "[4]", "result": "Active"}, {"measurement": "Activity", "setting": "[5]", "result": "Active"}, {"measurement": "Activity", "setting": "[6]", "result": "Active"}, {"measurement": "Activity", "setting": "[7]", "result": "Active"}, {"measurement": "Activity", "setting": "[8]", "result": "Active"}, {"measurement": "Activity", "setting": "[9]", "result": "Active"}, {"measurement": "Activity", "setting": "[10]", "result": "Active"}, {"measurement": "Activity", "setting": "[11]", "result": "inactive"}, {"measurement": "Activity", "setting": "[12]", "result": "inactive"}, {"measurement": "Activity", "setting": "[13]", "result": "inactive"}, {"measurement": "Activity", "setting": "[14]", "result": "inactive"}, {"measurement": "Activity", "setting": "[15]", "result": "Active"}, {"measurement": "Activity", "setting": "[16]", "result": "inactive"}, {"measurement": "Activity", "setting": "[17]", "result": "inactive"}, {"measurement": "Activity", "setting": "[18]", "result": "Active"}, {"measurement": "Activity", "setting": "[19]", "result": "Active"}, {"measurement": "Activity", "setting": "[20]", "result": "Active"}]}, {"compound": "C/C=C(/C)C(=O)O[C@H]1C(C)=C[C@]23C(=O)[C@@H](C=C(C)[C@@H](O)[C@]12O)[C@H]1[C@@H](C[C@H]3C)C1(C)C", "values": [{"measurement": "EC50", "setting": "Protein kinase C (PKC)", "result": 5.04, "unit": "µM"}]}, {"compound": "C/C=C(/C)C(=O)OC[C@]1(C)[C@H]2[C@@H]3C=C(COC(C)=O)C[C@]4(O)C(=O)C(C)=C[C@H]4[C@@]3(O)[C@H](C)C[C@]21OC(=O)C(C)C", "values": [{"measurement": "EC50", "setting": "Protein kinase C (PKC)", "result": 6.08, "unit": "µM"}]}, {"compound": "C=C1[C@H](OC(C)=O)CC(=O)C(C)(C)/C=C/[C@@H](C)C(=O)[C@@]2(OC(C)=O)C[C@@](C)(OC(C)=O)[C@H](OC(C)=O)[C@@H]2[C@H]1OC(C)=O", "values": [{"measurement": "Activity", "setting": "[1]", "result": "inactive"}]}, {"compound": "CC(=O)O[C@@H]1[C@H]2[C@@H](OC(=O)c3ccccc3)[C@@H](C)C[C@]2(OC(C)=O)[C@@H](OC(C)=O)[C@]2(C)OC[C@]13C(=O)C=C[C@H](C(C)(C)OC(C)=O)[C@@H]23", "values": [{"measurement": "Activity", "setting": "[1]", "result": "inactive"}]}, {"compound": "C/C=C(/C)C(=O)O[C@H]1C(C)=C[C@]23C(=O)[C@@H](C=C(CO)[C@@H](O)[C@]12O)[C@H]1[C@@H](C[C@H]3C)C1(C)C", "note": "[INGENOL MEBUTATE]", "values": [{"measurement": "Activity", "setting": "[3]", "result": "Active"}, {"measurement": "Activity", "setting": "[4]", "result": "Active"}, {"measurement": "Activity", "setting": "[5]", "result": "Active"}, {"measurement": "Activity", "setting": "[6]", "result": "Active"}, {"measurement": "Activity", "setting": "[7]", "result": "Active"}, {"measurement": "Activity", "setting": "[8]", "result": "Active"}, {"measurement": "Activity", "setting": "[9]", "result": "Active"}, {"measurement": "Activity", "setting": "[15]", "result": "Active"}, {"measurement": "Activity", "setting": "[18]", "result": "Active"}, {"measurement": "Activity", "setting": "[19]", "result": "Active"}, {"measurement": "EC50", "setting": "Protein kinase C (PKC)", "result": 0.0725, "unit": "µM"}, {"measurement": "Activity", "setting": "[20]", "result": "Active"}]}]}
